# Experimental data from PubChem BioAssay AID624466 (The Scripps Research Institute Molecular Screening Center, 2012).
# Among all 360,000 compounds or so, about 5,400 (1.5%) were called active. The sample holds actives, similar compounds and a random draw of the others, so the mix is not that of the screen. A number with no mark means an inactive call.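 How the source made its calls: active means inhibition above a per-plate cutoff, the mean inhibition of test compounds on that plate plus 3 SD (cut at about 49% in these data); inactive means the rest.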
# Biological target: Trace amine-associated receptor 1 (Homo sapiens) (UniProt Q96RJ0)
# Assay: human TAAR1 antagonists, primary screen, Fluo-8 calcium fluorescence, CHO RD-HGA16 cells (AID 624466);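 further: 0% = DMSO plus EC80 beta-PEA response and 100% = DMSO alone without agonist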
# Details: CHO RD-HGA16 TAAR1, Fluo-8 calcium fluorescence, antagonist; at 3 µM; active compounds read high
# Method in brief: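 Material: CHO RD-HGA16 cells bearing hTAAR1; compound dosing: one-point dosing, 3 µM nominal final; schedule: dye loading 75 min at 37 °C, then 30 min room temperature; measured by: calcium fluorescence with Fluo-8; control set: vehicle and agonist controls; replication: n of 1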
# Trace amine-associated receptor 1 (Homo sapiens), sequence (Q96RJ0 whole entry, looked up): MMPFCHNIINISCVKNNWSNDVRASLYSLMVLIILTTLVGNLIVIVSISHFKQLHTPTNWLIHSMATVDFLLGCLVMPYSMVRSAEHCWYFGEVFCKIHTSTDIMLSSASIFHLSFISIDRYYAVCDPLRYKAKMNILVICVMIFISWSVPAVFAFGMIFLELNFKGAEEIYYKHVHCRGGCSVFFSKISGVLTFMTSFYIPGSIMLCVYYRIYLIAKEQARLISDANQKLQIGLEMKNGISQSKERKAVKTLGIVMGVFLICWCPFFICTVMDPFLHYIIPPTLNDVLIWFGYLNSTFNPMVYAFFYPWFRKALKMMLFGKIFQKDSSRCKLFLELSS
row,SMILES,inhibition
1,CCCCCc1c(-c2cccc(Br)c2)ncn1CCc1ccccc1OC,43.2%
2,CCN(CC)CCN(C)C(c1ccnc2ccccc12)c1nnnn1-c1ccc2c(c1)OCCO2 (centres undefined),4.47%
3,Cc1ccc(CNC(=O)c2ccccc2CCc2ccccc2)cc1,49.7% (active)
4,Cc1ccc(C)c(-c2nnc(NC(=O)CS(=O)(=O)c3ccccc3)o2)c1,-13.2%
5,Cc1ccc(/C=N/NC(=O)C2=NNC(c3ccccc3)(c3ccccc3)C2)c(O)c1,0.27%
6,Cc1cc(/C=N/NC(N)=O)c(C)n1C1CCCCC1,-23.7%
7,Cc1ccc(S(=O)(=O)N2[C@@H](Cc3ccccc3)CO[C@H]2CC(=O)OCc2ccccc2)cc1,22.8%
8,CC(C)(CCl)C(=O)Nc1ccc(Sc2ccc(F)cc2)cc1,57.9% (active)
9,Nc1[nH]c(C(=O)c2ccccc2)c(-c2ccncc2)c1C(=O)NCc1cccc2ccccc12,36.1%
10,CN(C)C1CN(Cc2cn(Cc3ccccc3)nn2)S(=O)(=O)C1 (centres undefined),-30.8%
11,CCC(c1nnnn1Cc1ccco1)N(CCc1ccccc1)Cc1cc2ccc(OC)cc2[nH]c1=O (centres undefined),85.2% (active)
12,COc1ccc(S(=O)(=O)N(CC(=O)NCc2ccco2)c2ccc(F)cc2)cc1,57.5% (active)
13,Cc1ccc(N)cc1CN1CCN(c2ncc(Cc3ccccc3)cn2)CC1,-11.9%
14,COc1ccc(C(=O)Nc2ccc(C(=O)NCC3CCCO3)cc2)c(OC)c1OC (centres undefined),-23%
15,Nc1ncnc2c1ncn2[C@@H]1O[C@H](C(=O)N[C@@H](CCc2ccccc2)C(=O)NCC(=O)N2CCOCC2)[C@@H](O)[C@H]1O,8.4%
16,C[C@H](NC(=O)c1nc[nH]c1C(=O)NCC(=O)OC(C)(C)C)C(=O)OCc1ccccc1,60.9% (active)
17,CC12CCC(=O)N1C(C(=O)NCCN1C(=O)S/C(=C\c3ccccc3F)C1=O)CS2 (centres undefined),-27.9%
18,O=C(O)CC/C(=N\NC(=O)c1ccc(F)cc1)c1ccc(Br)cc1,3.38%
19,COc1cccc(/C=C(/CC(=O)Nc2ccc(N3CCOCC3)cc2)c2nc3ccccc3s2)c1,-10.9%
20,Cc1ccc(S(=O)(=O)N2CCC(=O)N([C@H](COCc3ccccc3)C(C)C)CC2)cc1,1.41%

row,SMILES,inhibition
1,O=C(C[C@H]1CC[C@@H](NC(=O)c2ccncc2)[C@@H](CO)O1)NCC1CC1,-5.86%
2,C[C@H](NC(=O)c1nc[nH]c1C(=O)NCC(=O)OC(C)(C)C)c1ccccc1,-2.15%
3,COc1cccc(NC(=O)N(C)C[C@@H]2OCc3cn(nn3)CCCC(=O)N([C@@H](C)CO)C[C@H]2C)c1,-3.32%
4,S=C(Nc1cccc(Br)c1)N1CCn2cccc2C1c1cccnc1 (centres undefined),-5.72%
5,COc1ccc(OC)c(CNC(=O)c2cc(=O)[nH]c3ccc(S(=O)(=O)N4CCCC4)cc23)c1,-12.7%
6,COCCNC(=S)N(C)[C@H]1C[C@H]2c3[nH]c4ccccc4c3CCN2C[C@H]1[C@H](C)O,-4.21%
7,Cc1ccc(CC2(C)C(=O)Nc3ccc(OC(F)(F)F)cc32)cc1 (centres undefined),-5.18%
8,Cc1c(C(=O)Nc2cccc(S(=O)(=O)N3CCOCC3)c2)oc2ccccc12,13.3%
9,CCc1c(-c2ccccc2OC)ncn1CCc1ccccc1OC,14.3%
10,O=C(COC(=O)Cc1c[nH]c2ccccc12)NCCc1ccccc1,-12.2%
11,Cc1ccc(Cn2cc(CN3CC(N4CCN(C)CC4)CS3(=O)=O)nn2)cc1 (centres undefined),-10.1%
12,CCOC(=O)N1CCN(C(=O)C[C@@H]2C[C@@]3(C(=O)OC)CCCCC=C3N(CCC3=CCCCC3)C2=O)CC1,16.7%
13,O=C(Nc1cccc(NC(=O)c2ccc(Br)cc2)c1)c1ccccc1,66% (active)
14,CCn1c(COc2c(C)cccc2C)nnc1SCc1nc2ccccc2c(=O)[nH]1,2.03%
15,COc1ccc(OC)c(CNC(=O)Cn2nc(C)c3c(C)n(-c4ccc(C)cc4)nc3c2=O)c1,-15.7%
16,COC(=O)C1=C(C)N(Cc2ccccc2C(F)(F)F)C(=NCc2ccc(OC)cc2)NC1c1cccc(C(F)(F)F)c1 (centres undefined),4.48%
17,CC(C)C[C@@H]1COc2cc(N3CCC[C@@H]3CO)ccc2S(=O)(=O)N1,-24.6%
18,CCCNC(=O)C1CC(=O)N(c2ccc(OCC(=O)Nc3cccc(C)c3C)cc2)C1 (centres undefined),-17.9%
19,CC(C)(C)C(=O)Nc1ccc(C(=O)N/N=C/c2ccccc2OC(=O)c2ccc(Cl)cc2Cl)cc1,26.4%
20,Cn1cccc1C(=O)NNC(=O)COc1ccc(Br)cc1,8.71%

row,SMILES,inhibition
1,O=C(Oc1ccc(-c2nnco2)cc1)c1ccc(F)c(S(=O)(=O)N2CCOCC2)c1,84.1% (active)
2,Cc1cccn2cc(-c3cccc(S(=O)(=O)N4CCCCC4)c3)nc12,-29.1%
3,O=C(NCc1ccccc1)C(c1ccc(F)cc1)N1CCN(C(=O)C2CCCO2)CC1 (centres undefined),-21.5%
4,CCOc1ccccc1CN1CCN(C2CCC2)CC1CCO (centres undefined),6.95%
5,COc1ccc(NS(=O)(=O)c2ccc(C(=O)Nc3c(C)n(C)n(-c4ccccc4)c3=O)cc2)cc1,-27.9%
6,C[C@H](NC(=O)c1ccccc1)C(=O)OCC(=O)c1c[nH]c2ccccc12,52.1% (active)
7,O=C(CN(c1ccc2c(c1)OCCO2)S(=O)(=O)c1ccccc1)Nc1ccc2c(c1)OCO2,54% (active)
8,O=C(NCCN1CCOCC1)Nc1cccc(Cl)c1,-1.82%
9,COc1cc(C(=O)OC(C)C(=O)NCC2CCCCC2)cc(NC(=O)c2ccco2)c1OC (centres undefined),-4.96%
10,COC(=O)[C@]12C[C@H](CC(=O)NCCC(C)C)C(=O)N(CCc3ccc(OC)c(OC)c3)C1=C[C@H](C(C)(C)C)O[C@@H]2C,-15.9%
11,C=CCNC(=S)N1CCc2[nH]c3ccccc3c2C1,-0.9%
12,N/C(=N\c1nc2ccccc2o1)NC(=O)C(Cc1ccccc1)N1C(=O)c2ccccc2C1=O (centres undefined),49% (active)
13,CCOC(=O)c1cccc(NC(=O)CN(c2ccc(C)cc2)S(=O)(=O)c2c(C)noc2C)c1,72.2% (active)
14,CCOC(=O)C(Cc1ccc(N)cc1)N1C(=O)c2ccccc2C1=O (centres undefined),10.7%
15,O=C(COC(=O)C1CCCCC1)Nc1ccc([N+](=O)[O-])cc1,35.5%
16,COc1ccc(N(CC(=O)Nc2cc(OC)ccc2OC)S(=O)(=O)c2c(C)noc2C)cc1,4.12%
17,CC(C)C[C@@H]1Cc2[nH][nH]c(=O)c2[C@H](CCc2ccccc2)O1,-21.2%
18,C[C@H](CO)N1C[C@H](C)[C@H](CN(C)C(=O)Nc2ccc(C(F)(F)F)cc2)Oc2c(NC(=O)c3ccncc3)cccc2C1=O,3.31%
19,CC(=O)N1CCc2cc(S(=O)(=O)NC3CCCCC3)ccc21,6.97%
